This note sets out measurements from ChEMBL document CHEMBL3272200, “Synthsis and antitumor properties of bis(quinaldine) derivatives” (J Med Chem, 1977).

The test system of data set [1] is Calf thymus DNA. Put plainly: Binding affinity to calf thymus DNA assessed as inhibition of DNA-dependent Escherichia coli RNA polymerase activity by measuring [14C]ATP incorporation by liquid scintillation spectrometer analysis. Particulars: for inhibition: Bos taurus; for IC50: read-out: I50. The format is nucleic-acid assay. The essentials:
(§1)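 0.125 mL mix: Tris-HCl pH 8.0 5 μmol, MgCl2 1.25 μmol, β-mercaptoethanol 1.25 μmol, CTP/UTP/GTP 0.019 μmol each, [8-14C]ATP 0.019 μmol, calf thymus DNA 3.65 μg. Compound in 5 μL MeOH (MeOH-only controls) added before the E. coli enzyme. Incubated 10 min at 37. Acid-insoluble label collected by filter-disk method and scintillation counted. Triplicates.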

Data set [2] deals with Calf thymus DNA. Nature of the data set: Binding affinity to calf thymus DNA assessed as inhibition of DNA-dependent Escherichia coli RNA polymerase activity by measuring [14C]ATP incorporation at 50 uM by liquid scintillation spectrometer analysis. The format is nucleic-acid assay. Particulars: Bos taurus. The essentials:
as §1

Data set [3] concerns Calf thymus DNA. Put plainly: Binding affinity to calf thymus DNA assessed as inhibition of DNA-dependent Escherichia coli RNA polymerase activity by measuring [14C]ATP incorporation at 5 uM by liquid scintillation spectrometer analysis. It is filed as nucleic-acid assay. Particulars: Bos taurus. The essentials: as §1
Data set [4] concerns Calf thymus DNA. Nature of the data set: Binding affinity to calf thymus DNA assessed as inhibition of DNA-dependent Escherichia coli RNA polymerase activity by measuring [14C]ATP incorporation at 7.5 uM by liquid scintillation spectrometer analysis. Particulars: Bos taurus. It is filed as nucleic-acid assay. In a few lines:
as §1

Data set [5] concerns Calf thymus DNA. Nature of the data set: Binding affinity to calf thymus DNA assessed as inhibition of DNA-dependent Escherichia coli RNA polymerase activity by measuring [14C]ATP incorporation at 10 uM by liquid scintillation spectrometer analysis. It is filed as nucleic-acid assay. Particulars: Bos taurus. In a few lines:
as §1

In data set [6] the test system is Calf thymus DNA. Nature of the data set: Binding affinity to calf thymus DNA assessed as inhibition of DNA-dependent Escherichia coli RNA polymerase activity by measuring [14C]ATP incorporation at 0.1 mM by liquid scintillation spectrometer analysis. The format is nucleic-acid assay. Particulars: Bos taurus. The essentials: as §1
For data set [7], the system named is Calf thymus DNA. Nature of the data set: Binding affinity to calf thymus DNA assessed as inhibition of DNA-dependent Escherichia coli RNA polymerase activity by measuring [14C]ATP incorporation at 2.5 uM by liquid scintillation spectrometer analysis. It is filed as nucleic-acid assay. Particulars: Bos taurus. The essentials: as §1
Data set [8] has as its system Calf thymus DNA. Put plainly: Binding affinity to calf thymus DNA assessed as change in melting temperature at 10 uM by spectrophotometer analysis. Particulars: Bos taurus. It is filed as nucleic-acid assay. In a few lines: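 Drug at 1×10^-5 M with 15 μg/mL calf thymus DNA in 5 mM phosphate buffer, pH 7.4. Absorbance followed at 260 nm while temperature rose at 1.0 °C/min to give the melting temperature.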

Data set [9] in a line: Retardation factor of the compound using n-BuOH-AcOH-H2O at ratio of 3:1:2 as solvent system by silica gel based chromatography. The format is physicochemical.
Data set [10] deals with P388. Put plainly: Antitumor activity against mouse P388 cells assessed as mean animal survival time at 12.5 mg/kg administered qd for 1 to 9 days relative to control. The format is functional. The essentials:
(§2)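 P-388 leukemia survival test. The value is T/C: mean or median survival time of treated animals divided by that of control animals, expressed as a percentage. A compound counts as active if it gives reproducible T/C values of 125% or more.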

Data set [11] relates to P388. Nature of the data set: Antitumor activity against mouse P388 cells assessed as mean animal survival time at 6.25 mg/kg administered qd for 1 to 9 days relative to control. The format is functional. In a few lines:
as §2

The test system of data set [12] is P388. Nature of the data set: Antitumor activity against mouse P388 cells assessed as mean animal survival time at 25 mg/kg administered qd for 1 to 9 days relative to control. It is filed as functional. In a few lines: as §2
Data set [13] has as its system P388. Nature of the data set: Antitumor activity against mouse P388 cells assessed as mean animal survival time at 100 mg/kg administered qd for 1 to 9 days relative to control. The format is functional. The essentials:
as §2

The subject of data set [14] is P388. Put plainly: Antitumor activity against mouse P388 cells assessed as mean animal survival time at 400 mg/kg administered qd for 1 to 9 days relative to control. It is filed as functional. In a few lines:
as §2

The structures appear in SMILES notation.

Usually inhibition stands for the share of the control response that was lost under treatment. In general, ΔTm refers to the change in melting temperature against a reference sample. Turning to `Cc1cc(NCCCNCCCNc2cc(C)nc3cc(N)ccc23)c2ccc(N)cc2n1`, the inhibition entry was “Dose-dependent effect” in the data set on Calf thymus DNA [1]; 98% in the data set on Calf thymus DNA [2]; 9% in the data set on Calf thymus DNA [3]; 31% in the data set on Calf thymus DNA [4]; 96% in the data set with Calf thymus DNA [5]; 94% in the data set on Calf thymus DNA [6]. The inhibition in the data set on Calf thymus DNA [7] was determined as 0%. Further, the shift in melting temperature (ΔTm) in the data set on Calf thymus DNA [8] was found to be 22.5 °C.

As a reminder, the T/C is the ratio of treated to control. As to `Cc1cc(NCCCCCCCNc2cc(C)nc3cc([N+](=O)[O-])ccc23)c2ccc([N+](=O)[O-])cc2n1.Cl`, in [9], the Rf worked out at 0.79. Also, the T/C in the data set with P388 [10] came out at 149%.

Turning to `Cc1cc(NCCCCNCCCNc2cc(C)nc3cc(N)ccc23)c2ccc(N)cc2n1`, the inhibition result in the data set on Calf thymus DNA [1] was “Dose-dependent effect”; in the data set on Calf thymus DNA [2] it was 94%; with Calf thymus DNA [3], 17%; in the data set on Calf thymus DNA [4] it was 38%; in the data set with Calf thymus DNA [5], 95%; in the data set on Calf thymus DNA [6], 92%. Besides, the inhibition in the data set on Calf thymus DNA [7] is 0%. Also, the ΔTm in the data set on Calf thymus DNA [8] was found to be 19.5 °C.

In the case of `Cc1cc(NCCCCCCCNc2cc(C)nc3cc(N)ccc23)c2ccc(N)cc2n1.Cl`, the IC50 with Calf thymus DNA [1] came to 6 µM. Besides, the Rf in data set [9] is 0.63.

Take `CC(=O)O.Cc1cc(NCCCCCCCNc2cc(C)nc3cc(N)ccc23)c2ccc(N)cc2n1`: the T/C with P388 [11] was determined as 196%.

Take `Cc1cc(NCCCNCCCNc2cc(C)nc3cc([N+](=O)[O-])ccc23)c2ccc([N+](=O)[O-])cc2n1.Cl`: in data set [9], the Rf stood at 0.69. Moreover, in the data set on P388 [12], the T/C was 150%.

`Cc1cc(NCCCCCCNc2cc(C)nc3cc([N+](=O)[O-])ccc23)c2ccc([N+](=O)[O-])cc2n1.Cl`: the Rf in data set [9] was found to be 0.77. The T/C with P388 [13] is 99%.

As for `Cc1cc(NCCCCCCCCNc2cc(C)nc3cc([N+](=O)[O-])ccc23)c2ccc([N+](=O)[O-])cc2n1.Cl`, the Rf in data set [9] was found to be 0.8. Further, the T/C in the data set on P388 [10] was 110%.

As for `Cc1cc(NCCCCNCCCNc2cc(C)nc3cc([N+](=O)[O-])ccc23)c2ccc([N+](=O)[O-])cc2n1.Cl`, in data set [9], the Rf stood at 0.73. Also, the T/C in the data set on P388 [10] is listed as 150%.

Consider `Cc1cc(NCCCCCCNc2cc(C)nc3ccc(N)cc23)c2cc(N)ccc2n1.Cl`, for which the T/C in the data set with P388 [14] is 254%. For the same compound, the ΔTm with Calf thymus DNA [8] was determined as 18 °C.

In the case of `Cc1cc(NCCCNCCCNc2cc(C)nc3cc(N)ccc23)c2ccc(N)cc2n1.Cl`, the IC50 in the data set on Calf thymus DNA [1] was determined as 6 µM. Besides, the Rf in [9] was determined as 0.57.

On to `Cc1cc(NCCCCNCCCNc2cc(C)nc3cc(N)ccc23)c2ccc(N)cc2n1.Cl`, for which the IC50 in the data set with Calf thymus DNA [1] was 6 µM. Also, in data set [9], the Rf turned out to be 0.5.

As to `Cc1cc(NCCCCCCNc2cc(C)nc3cc(N)ccc23)c2ccc(N)cc2n1.Cl`, the IC50 in the data set on Calf thymus DNA [1] came out at 6 µM. Also, the Rf in [9] was 0.6.

Consider `Cc1cc(NCCCCCCCCNc2cc(C)nc3cc(N)ccc23)c2ccc(N)cc2n1.Cl`, for which the IC50 in the data set with Calf thymus DNA [1] turned out to be 6 µM. Moreover, in data set [9], the Rf was 0.7.

As to `Cc1cc(NCCCCCCCNc2cc(C)nc3cc(N)ccc23)c2ccc(N)cc2n1`, the inhibition entry is “Dose-dependent effect” with Calf thymus DNA [1]; 98% in the data set with Calf thymus DNA [2]; 0% with Calf thymus DNA [3]; 24% in the data set on Calf thymus DNA [4]; 63% in the data set on Calf thymus DNA [5]; 98% with Calf thymus DNA [6]. Besides, in the data set with Calf thymus DNA [7], the inhibition was determined as 0%. The ΔTm with Calf thymus DNA [8] was 17 °C.

Consider `CC(=O)O.Cc1cc(NCCCCCCCCNc2cc(C)nc3cc(N)ccc23)c2ccc(N)cc2n1`, for which the T/C in the data set on P388 [11] is reported as 134%.

Consider `CC(=O)O.Cc1cc(NCCCNCCCNc2cc(C)nc3cc(N)ccc23)c2ccc(N)cc2n1`, for which the T/C in the data set with P388 [10] was 150%.

With `CC(=O)O.Cc1cc(NCCCCNCCCNc2cc(C)nc3cc(N)ccc23)c2ccc(N)cc2n1`, in the data set with P388 [12], the T/C was 165%.

With `Cc1cc(NCCCCCCNc2cc(C)nc3cc(N)ccc23)c2ccc(N)cc2n1`, the inhibition result in the data set with Calf thymus DNA [1] is “Dose-dependent effect”; with Calf thymus DNA [2] it was 93%; in the data set on Calf thymus DNA [3] it was 29%; in the data set on Calf thymus DNA [4] it was 50%; in the data set with Calf thymus DNA [5], 91%; in the data set with Calf thymus DNA [6] it was 97%. Moreover, the inhibition in the data set on Calf thymus DNA [7] was 0%. Further, the shift in melting temperature (ΔTm) in the data set with Calf thymus DNA [8] came to 19 °C.

For `Cc1cc(NCCCCCCCCNc2cc(C)nc3cc(N)ccc23)c2ccc(N)cc2n1`, the inhibition result is “Dose-dependent effect” in the data set on Calf thymus DNA [1]; 95% with Calf thymus DNA [2]; 38% in the data set with Calf thymus DNA [3]; 91% in the data set with Calf thymus DNA [4]; 95% in the data set with Calf thymus DNA [5]; 97% in the data set with Calf thymus DNA [6]. Further, in the data set on Calf thymus DNA [7], the inhibition is 0%. Besides, the ΔTm with Calf thymus DNA [8] turned out to be 18.5 °C.

As for `CC(=O)O.Cc1cc(NCCCCCCNc2cc(C)nc3cc(N)ccc23)c2ccc(N)cc2n1`, the T/C with P388 [12] was 158%.
